Reference: ChEMBL document CHEMBL3414498, “Design and synthesis of 3-(3-((9H-carbazol-4-yl)oxy)-2-hydroxypropyl)-2-phenylquinazolin-4(3H)-one derivatives to induce ACE inhibitory activity” (Eur J Med Chem, 2015)
Active and inactive are the calls of the source. The rule behind the calls is not given here.

Experiments:
[1] = biological target: Angiotensin-converting enzyme (Homo sapiens) (UniProt P12821); test: Inhibition of ACE (unknown origin) at 1 uM using synthetic peptide hippuryl-histidyl-leucine substrate by high-throughput colorimetric screening method
Angiotensin-converting enzyme (Homo sapiens), sequence (P12821 whole entry): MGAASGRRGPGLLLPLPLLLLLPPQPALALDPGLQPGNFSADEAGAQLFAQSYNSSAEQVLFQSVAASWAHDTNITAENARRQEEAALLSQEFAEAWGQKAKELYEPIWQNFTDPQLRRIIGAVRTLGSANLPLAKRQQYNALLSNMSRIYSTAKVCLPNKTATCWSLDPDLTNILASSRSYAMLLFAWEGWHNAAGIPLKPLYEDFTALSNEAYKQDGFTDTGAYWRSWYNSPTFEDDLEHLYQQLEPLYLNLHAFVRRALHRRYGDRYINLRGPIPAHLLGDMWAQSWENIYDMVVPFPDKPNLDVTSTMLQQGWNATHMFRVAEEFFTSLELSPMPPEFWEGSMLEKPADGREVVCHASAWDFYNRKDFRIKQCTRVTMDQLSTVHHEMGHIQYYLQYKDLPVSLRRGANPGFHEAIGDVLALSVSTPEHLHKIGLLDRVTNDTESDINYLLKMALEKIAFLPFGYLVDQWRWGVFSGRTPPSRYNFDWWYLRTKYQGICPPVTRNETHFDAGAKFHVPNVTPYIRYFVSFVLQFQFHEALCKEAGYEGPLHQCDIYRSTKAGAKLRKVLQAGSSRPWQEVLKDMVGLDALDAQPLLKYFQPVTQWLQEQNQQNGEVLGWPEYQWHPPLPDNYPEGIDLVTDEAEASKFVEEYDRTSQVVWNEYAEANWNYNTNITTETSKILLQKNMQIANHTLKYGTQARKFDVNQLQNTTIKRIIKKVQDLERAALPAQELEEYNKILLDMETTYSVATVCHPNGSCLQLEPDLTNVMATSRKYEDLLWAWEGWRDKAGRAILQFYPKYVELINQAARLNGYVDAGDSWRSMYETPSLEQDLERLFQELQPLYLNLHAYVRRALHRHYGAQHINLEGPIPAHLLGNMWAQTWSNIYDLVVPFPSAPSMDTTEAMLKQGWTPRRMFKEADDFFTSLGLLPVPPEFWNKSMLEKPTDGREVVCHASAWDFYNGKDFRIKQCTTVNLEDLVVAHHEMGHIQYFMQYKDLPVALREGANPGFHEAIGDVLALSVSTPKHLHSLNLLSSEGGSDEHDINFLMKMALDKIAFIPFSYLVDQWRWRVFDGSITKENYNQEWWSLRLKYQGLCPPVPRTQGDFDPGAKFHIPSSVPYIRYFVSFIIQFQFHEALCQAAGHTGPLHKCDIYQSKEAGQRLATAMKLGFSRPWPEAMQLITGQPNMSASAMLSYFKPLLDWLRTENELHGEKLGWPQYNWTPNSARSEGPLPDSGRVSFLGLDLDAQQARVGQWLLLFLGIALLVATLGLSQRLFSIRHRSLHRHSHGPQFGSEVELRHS
Method in brief: (§1)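 ACE activity was followed by the release of hippuric acid from the substrate hippuryl-histidyl-leucine. The released hippuric acid was converted to a yellow product with pyridine and benzene sulfonyl chloride, and the colour was read colorimetrically as absorbance. Each condition was run in triplicate and averaged, with lisinopril as the reference standard.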

[2] = biological target: Angiotensin-converting enzyme (Homo sapiens) (UniProt P12821); test: Inhibition of ACE (unknown origin) at 1 uM using synthetic peptide hippuryl-histidyl-leucine substrate by high-throughput colorimetric screening method relative to lisinopril
[3] = biological target: Angiotensin-converting enzyme (Homo sapiens) (UniProt P12821); test: Inhibition of ACE (unknown origin) at 0.5 uM to 10 uM uM using synthetic peptide hippuryl-histidyl-leucine substrate by high-throughput colorimetric screening method; method in brief: as §1

Row | SMILES | inhibition [1] [%] | inhibition [2] [%] | inhibition [3]
1 | Cc1nc2ccccc2c(=O)n1CC(O)COc1cccc2[nH]c3ccccc3c12 (stereo not drawn) | 17 | – | –
2 | O=c1c2ccccc2nc(-c2ccc(Cl)cc2Cl)n1CC(O)COc1cccc2[nH]c3ccccc3c12 (stereo not drawn) | 17 | – | –
3 | O=c1c2ccccc2nc(C(F)(F)F)n1CC(O)COc1cccc2[nH]c3ccccc3c12 (stereo not drawn) | > 75 | 82.9 | Active
4 | O=c1c2ccccc2nc(-c2ccccc2)n1CC(O)COc1cccc2[nH]c3ccccc3c12 (stereo not drawn) | > 75 | 100 | Active

The remaining lines, values ahead:

Row | inhibition [1] [%] | inhibition [2] [%] | inhibition [3] | SMILES
5 | 17 | – | – | O=c1c2ccccc2nc(-c2ccc(F)cc2)n1CC(O)COc1cccc2[nH]c3ccccc3c12 (stereo not drawn)
6 | 17 | – | – | O=c1c2ccccc2nc(-c2ccc([N+](=O)[O-])cc2)n1CC(O)COc1cccc2[nH]c3ccccc3c12 (stereo not drawn)
7 | > 75 | 100 | Active | Cc1ccc(-c2nc3ccccc3c(=O)n2CC(O)COc2cccc3[nH]c4ccccc4c23)cc1 (stereo not drawn)
